A short description of assay [1]: Inhibition of ATP-stimulated [Ca2+] influx into macrophages loaded with fluorescent indicator fura-2-acetoxymethyl at 1000 nM concentration of compound. In kind it is functional. The conditions noted are these: Homo sapiens.
Assay [2] is described as follows: Inhibition of ATP-stimulated [Ca2+] influx into macrophages loaded with fluorescent indicator fura-2-acetoxymethyl at 50 nM concentration of compound. The conditions noted are these: Homo sapiens. In kind it is functional. The method, boiled down: (§1)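 Washed human macrophage cells (10⁶/mL) in HEPES-buffered saline were loaded with fura-2 acetoxymethyl ester for 20 min at 37 °C in the dark, in a stirred cuvette. Cells were preincubated with compound at the stated single concentration for 5 min at 37 °C before ATP stimulation. Ca²⁺ influx was read as the 340:380 nm excitation ratio at 500 nm emission, as percent inhibition. Three repeats.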

A further assay has as its target T1, P2X purinoceptor 7 (Homo sapiens, UniProt Q99572).
T1 sequence (Q99572 whole entry): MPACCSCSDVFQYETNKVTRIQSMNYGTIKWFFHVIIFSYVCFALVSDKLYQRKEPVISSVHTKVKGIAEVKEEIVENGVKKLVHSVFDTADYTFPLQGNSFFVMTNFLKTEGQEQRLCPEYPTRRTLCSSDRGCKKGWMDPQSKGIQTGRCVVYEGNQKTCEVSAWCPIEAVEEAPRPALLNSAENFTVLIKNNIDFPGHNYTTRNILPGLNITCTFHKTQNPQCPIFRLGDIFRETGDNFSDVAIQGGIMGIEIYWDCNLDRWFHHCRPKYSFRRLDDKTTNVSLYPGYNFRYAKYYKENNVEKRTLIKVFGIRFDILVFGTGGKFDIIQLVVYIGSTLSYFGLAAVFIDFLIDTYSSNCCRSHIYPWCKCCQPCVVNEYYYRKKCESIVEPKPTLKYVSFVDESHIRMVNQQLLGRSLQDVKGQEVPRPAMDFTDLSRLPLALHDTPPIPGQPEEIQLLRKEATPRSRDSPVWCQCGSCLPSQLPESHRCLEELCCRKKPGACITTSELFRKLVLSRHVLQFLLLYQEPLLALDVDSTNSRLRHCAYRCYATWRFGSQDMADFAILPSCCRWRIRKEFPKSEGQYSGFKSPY
Nature of the assay: Inhibitory concentration was evaluated against P2X purinoceptor 7. The method, boiled down:
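Human macrophage cells (10⁶/mL, washed, in HEPES-buffered saline) were fura-2-AM loaded for 20 min at 37 °C in the dark. Compounds (25–500 nM) were preincubated 5 min at 37 °C before ATP-stimulated Ca²⁺ influx was measured fluorimetrically (340:380 nm excitation ratio, 500 nm emission). IC50 is the mean from dose-response curves of at least three experiments.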

A short description of assay [3]: Inhibition of ATP-stimulated [Ca2+] influx into macrophages loaded with fluorescent indicator fura-2-acetoxymethyl at 500 nM concentration of compound. Type of assay: functional. The conditions noted are these: Homo sapiens. In short, it runs like this:
as §1

pIC50: −log10 of the molar value.

As to `CN([C@@H](Cc1ccc(OS(=O)(=O)c2cccc3cnccc23)cc1)C(=O)N1CCN(c2ccccc2)CC1)S(=O)(=O)c1cccc2cnccc12`, at 1 µM the inhibition in assay [1] was 100%. In assay [2], this compound returned an inhibition at 0.05 µM of 94.4%. The pIC50 on P2X purinoceptor 7 is 7.87. Further, in assay [3], the inhibition at 0.5 µM was 100%.

In the case of `O=C([C@@H]1Cc2ccc(OS(=O)(=O)c3cccc4ncccc34)cc2CN1S(=O)(=O)c1cccc2ncccc12)N1CCN(c2ccccc2)CC1`, testing at 1 µM in assay [1] gave an inhibition of 66%. In addition, 0.05 µM produced 59% inhibition in assay [2]. Further, in assay [3], testing at 0.5 µM gave an inhibition of 72.4%.

On to `O=C([C@@H]1Cc2ccc(OS(=O)(=O)c3cccc4cnccc34)cc2CN1S(=O)(=O)c1cccc2cnccc12)N1CCN(c2ccccc2)CC1`, for which at 1 µM the inhibition in assay [1] was 25.8%. Moreover, in assay [2], the inhibition at 0.05 µM came to 1.66%. The same compound gave an inhibition at 0.5 µM in assay [3] of 34.5%.

In assay [1], `O=C([C@@H]1Cc2ccc(OS(=O)(=O)c3cccc4cccnc34)cc2CN1S(=O)(=O)c1cccc2cccnc12)N1CCN(c2ccccc2)CC1` registered an inhibition at 1 µM of 0%. In assay [2], the inhibition at 0.05 µM turned out to be 6.9%. Moreover, the inhibition at 0.5 µM in assay [3] was found to be 3.4%.

Regarding `O=C([C@@H]1Cc2ccc(OS(=O)(=O)c3cccc4ccccc34)cc2CN1S(=O)(=O)c1cccc2ccccc12)N1CCN(c2ccccc2)CC1`, the inhibition at 1 µM in assay [1] is 0%. This compound gave an inhibition at 0.05 µM in assay [2] of 0%. In assay [3], this compound yielded an inhibition at 0.5 µM of 0%.

For orientation: inhibition means the drop in the measured response relative to a control, in per cent. The term pIC50 denotes −log10 of the IC50, conventionally taken in molar units. Read a low pIC50 as a large IC50.

(Values after ChEMBL document CHEMBL1133321, “Synthesis of conformationally constrained analogues of KN62, a potent antagonist of the P2X7-receptor” (Bioorg Med Chem Lett, 2000).)
